# Experimental data: ChEMBL document CHEMBL2010712, “Design and synthesis of orally available MEK inhibitors with potent in vivo antitumor efficacy” (Bioorg Med Chem Lett, 2012)
# The source made the active and inactive calls. No cut-off for these calls is given here.
# Assays:
# [1] = target: Tyrosine-protein kinase ABL1 (Homo sapiens) (UniProt P00519); assay: Inhibition of ABL1 at 10 uM
# HL-60 = assay: Antitumor activity against human HL60 cells xenograft model assessed as inhibition of tumor regression at 10 mg/kg, po; type: functional, organism-based; design: dose 10 mg/kg
# Method in brief: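 HL-60 (NRAS) xenograft; compound given orally once daily at maximum tolerated dose over days 12–25 after tumor implant; tumor response followed versus control, complete regressions counted per group.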
# [2] = target: Hepatocyte growth factor receptor (Homo sapiens) (UniProt P08581); assay: Inhibition of cMET at 10 uM
# Sequence of Hepatocyte growth factor receptor (Homo sapiens) (P08581 whole entry): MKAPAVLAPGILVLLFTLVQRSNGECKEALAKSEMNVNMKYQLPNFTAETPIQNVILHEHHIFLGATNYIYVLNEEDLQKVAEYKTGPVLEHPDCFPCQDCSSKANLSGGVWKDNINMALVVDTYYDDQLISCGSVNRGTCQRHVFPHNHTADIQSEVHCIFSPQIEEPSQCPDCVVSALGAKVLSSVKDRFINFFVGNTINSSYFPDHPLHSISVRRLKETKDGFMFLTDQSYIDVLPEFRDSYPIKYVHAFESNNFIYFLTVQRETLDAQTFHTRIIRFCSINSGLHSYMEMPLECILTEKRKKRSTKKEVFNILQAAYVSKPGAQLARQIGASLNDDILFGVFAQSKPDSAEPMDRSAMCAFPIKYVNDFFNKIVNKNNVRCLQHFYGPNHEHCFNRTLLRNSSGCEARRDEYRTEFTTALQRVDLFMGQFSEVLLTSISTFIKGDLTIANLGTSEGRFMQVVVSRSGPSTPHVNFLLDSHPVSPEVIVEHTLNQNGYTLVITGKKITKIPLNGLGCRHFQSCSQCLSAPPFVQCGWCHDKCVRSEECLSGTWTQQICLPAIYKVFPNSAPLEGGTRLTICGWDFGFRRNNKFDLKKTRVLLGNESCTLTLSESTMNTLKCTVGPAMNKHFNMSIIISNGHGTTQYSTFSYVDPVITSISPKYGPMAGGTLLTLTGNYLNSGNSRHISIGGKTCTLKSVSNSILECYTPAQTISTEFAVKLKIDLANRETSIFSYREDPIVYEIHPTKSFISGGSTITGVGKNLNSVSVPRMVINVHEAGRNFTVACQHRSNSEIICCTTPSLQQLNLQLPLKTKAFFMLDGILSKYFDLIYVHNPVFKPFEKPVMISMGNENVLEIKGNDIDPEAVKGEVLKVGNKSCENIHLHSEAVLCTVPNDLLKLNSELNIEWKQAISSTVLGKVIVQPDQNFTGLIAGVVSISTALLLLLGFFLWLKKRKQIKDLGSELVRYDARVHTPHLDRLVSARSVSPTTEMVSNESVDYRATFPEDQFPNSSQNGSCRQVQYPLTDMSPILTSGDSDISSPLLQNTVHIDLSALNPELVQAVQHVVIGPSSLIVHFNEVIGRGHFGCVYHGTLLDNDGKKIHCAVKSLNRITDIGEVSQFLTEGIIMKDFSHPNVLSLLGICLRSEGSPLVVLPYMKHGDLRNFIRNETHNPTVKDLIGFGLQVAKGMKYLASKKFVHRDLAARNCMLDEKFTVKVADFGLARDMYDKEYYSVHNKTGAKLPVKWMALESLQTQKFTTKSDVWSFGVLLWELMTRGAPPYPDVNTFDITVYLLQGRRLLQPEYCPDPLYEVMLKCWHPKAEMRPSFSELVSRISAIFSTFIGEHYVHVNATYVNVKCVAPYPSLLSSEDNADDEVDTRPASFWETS
# [3] = target: Epidermal growth factor receptor (Homo sapiens) (UniProt P00533); assay: Inhibition of EGFR at 10 uM
# [4] = target: Mitogen-activated protein kinase 14 (Homo sapiens) (UniProt Q16539); assay: Inhibition of p38alpha at 10 uM
# Sequence of Mitogen-activated protein kinase 14 (Homo sapiens) (Q16539 whole entry): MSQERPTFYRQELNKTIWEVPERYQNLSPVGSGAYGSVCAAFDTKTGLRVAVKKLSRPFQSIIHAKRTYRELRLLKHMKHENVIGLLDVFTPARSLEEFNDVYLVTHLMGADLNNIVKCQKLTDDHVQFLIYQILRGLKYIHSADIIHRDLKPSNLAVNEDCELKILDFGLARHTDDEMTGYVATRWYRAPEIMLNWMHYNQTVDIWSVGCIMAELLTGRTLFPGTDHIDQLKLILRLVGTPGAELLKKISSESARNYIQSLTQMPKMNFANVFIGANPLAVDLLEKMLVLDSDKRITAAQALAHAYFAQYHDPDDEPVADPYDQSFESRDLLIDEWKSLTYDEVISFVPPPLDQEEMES
# [5] = Half life in human liver microsomes; type: ADME, Microsome
# [6] = Volume of distribution at steady state in rat at 1 mg/kg, iv and 5 mg/kg, po; type: ADME, organism-based; conditions: in vivo, read-out: Vdss
# [7] = target: Protein kinase C alpha type (Homo sapiens) (UniProt P17252); assay: Inhibition of PKCalpha at 10 uM
# [8] = target: Platelet-derived growth factor receptor beta (Homo sapiens) (UniProt P09619); assay: Inhibition of PDGFRbeta at 10 uM
# Sequence of Platelet-derived growth factor receptor beta (Homo sapiens) (P09619 whole entry): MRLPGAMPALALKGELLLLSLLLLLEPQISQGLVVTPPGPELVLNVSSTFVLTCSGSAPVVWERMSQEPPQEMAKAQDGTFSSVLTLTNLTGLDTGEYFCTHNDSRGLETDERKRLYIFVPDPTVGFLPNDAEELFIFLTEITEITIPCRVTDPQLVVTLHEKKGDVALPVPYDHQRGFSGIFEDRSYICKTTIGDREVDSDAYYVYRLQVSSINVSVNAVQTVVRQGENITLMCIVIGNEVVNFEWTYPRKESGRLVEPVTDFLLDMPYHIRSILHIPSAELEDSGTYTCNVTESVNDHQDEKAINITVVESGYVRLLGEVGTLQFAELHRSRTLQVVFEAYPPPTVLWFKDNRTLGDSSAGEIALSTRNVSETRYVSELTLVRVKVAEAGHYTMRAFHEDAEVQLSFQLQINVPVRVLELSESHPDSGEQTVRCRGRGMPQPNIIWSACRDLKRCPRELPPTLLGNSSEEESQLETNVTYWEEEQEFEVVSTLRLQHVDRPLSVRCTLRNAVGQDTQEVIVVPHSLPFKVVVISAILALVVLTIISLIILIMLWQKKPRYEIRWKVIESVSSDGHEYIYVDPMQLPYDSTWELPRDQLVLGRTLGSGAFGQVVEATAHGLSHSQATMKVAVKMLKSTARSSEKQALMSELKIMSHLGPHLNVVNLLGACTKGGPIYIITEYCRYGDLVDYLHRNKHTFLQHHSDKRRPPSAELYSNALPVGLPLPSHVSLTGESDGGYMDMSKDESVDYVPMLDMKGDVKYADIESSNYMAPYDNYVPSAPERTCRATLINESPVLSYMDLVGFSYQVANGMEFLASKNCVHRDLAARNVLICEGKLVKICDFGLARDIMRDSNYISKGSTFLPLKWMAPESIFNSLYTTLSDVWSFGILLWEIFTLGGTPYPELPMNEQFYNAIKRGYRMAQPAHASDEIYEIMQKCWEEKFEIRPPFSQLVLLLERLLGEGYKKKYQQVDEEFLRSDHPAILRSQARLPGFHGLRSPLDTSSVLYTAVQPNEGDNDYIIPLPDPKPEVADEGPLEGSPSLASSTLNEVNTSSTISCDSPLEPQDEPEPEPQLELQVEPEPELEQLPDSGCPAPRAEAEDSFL
# COLO 205 = assay: Cytotoxicity against human COLO205 cells after 72 hrs by MTS assay; conditions: COLO 205, 72 h
# [9] = target: Insulin receptor (Homo sapiens) (UniProt P06213); assay: Inhibition of IR at 10 uM
# [10] = Oral bioavailability in rat at 5 mg/kg; type: ADME, organism-based; conditions: in vivo
# [11] = target: RAC-gamma serine/threonine-protein kinase (Homo sapiens) (UniProt Q9Y243); assay: Inhibition of AKT3 at 10 uM
# Rattus norvegicus = assay: Dose normalized AUC in rat at 1 mg/kg, iv and 5 mg/kg, po; type: ADME, organism-based; conditions: in vivo
# [12] = target: Calcium/calmodulin-dependent protein kinase type 1D (Homo sapiens) (UniProt Q8IU85); assay: Inhibition of CAMK1delta at 10 uM
# A-375 = assay: Cytotoxicity against human A375 cells after 72 hrs by MTS assay; conditions: A-375, 72 h
# [13] = target: T1, Dual specificity mitogen-activated protein kinase kinase 1 (Homo sapiens, UniProt Q02750); assay: Inhibition of MEK1-mediated Erk1/2 phosphorylation in human HT-29 cells at 3 mg/kg plasma concentration measured after 4 hrs by in vivo pharmacodynamic model; type: organism-based; design: dose 3 mg/kg
# Method in brief: (§1)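 In vivo pharmacodynamic study: p-ERK1/2 suppression measured 4 h after dosing across a dose response and related to compound plasma concentration.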
# [14] = target: RAF proto-oncogene serine/threonine-protein kinase (Homo sapiens) (UniProt P04049); assay: Inhibition of c-RAF at 10 uM
# Sequence of RAF proto-oncogene serine/threonine-protein kinase (Homo sapiens) (P04049 whole entry): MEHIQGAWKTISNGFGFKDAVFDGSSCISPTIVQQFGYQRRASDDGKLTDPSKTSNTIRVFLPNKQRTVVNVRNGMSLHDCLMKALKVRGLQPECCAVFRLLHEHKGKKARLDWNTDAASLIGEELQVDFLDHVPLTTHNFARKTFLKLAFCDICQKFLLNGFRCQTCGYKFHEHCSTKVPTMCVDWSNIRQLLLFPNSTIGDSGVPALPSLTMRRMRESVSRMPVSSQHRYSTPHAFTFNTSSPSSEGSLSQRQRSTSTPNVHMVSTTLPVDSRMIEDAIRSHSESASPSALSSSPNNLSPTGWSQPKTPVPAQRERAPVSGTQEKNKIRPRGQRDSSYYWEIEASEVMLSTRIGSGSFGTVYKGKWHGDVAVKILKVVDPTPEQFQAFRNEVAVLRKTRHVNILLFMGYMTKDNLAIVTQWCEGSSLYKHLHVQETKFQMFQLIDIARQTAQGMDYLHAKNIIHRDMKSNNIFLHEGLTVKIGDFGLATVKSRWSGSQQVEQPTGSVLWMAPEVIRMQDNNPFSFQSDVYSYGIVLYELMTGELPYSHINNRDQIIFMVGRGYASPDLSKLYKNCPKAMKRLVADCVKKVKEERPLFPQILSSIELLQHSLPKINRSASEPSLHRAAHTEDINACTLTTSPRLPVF
# [15] = Clearance in rat at 1 mg/kg, iv and 5 mg/kg, po; type: ADME, organism-based; conditions: in vivo
# [16] = target: Glycogen synthase kinase-3 beta (Homo sapiens) (UniProt P49841); assay: Inhibition of GSK3beta at 10 uM
# [17] = Inhibition of cytochrome P450 at 10 uM; type: ADME
# [18] = target: Angiopoietin-1 receptor (Homo sapiens) (UniProt Q02763); assay: Inhibition of Tie2 at 10 uM
# [19] = target: T2, Tyrosine-protein kinase JAK3 (Homo sapiens) (UniProt P52333); assay: Inhibition of JAK3 at 10 uM
# T2 sequence (whole entry): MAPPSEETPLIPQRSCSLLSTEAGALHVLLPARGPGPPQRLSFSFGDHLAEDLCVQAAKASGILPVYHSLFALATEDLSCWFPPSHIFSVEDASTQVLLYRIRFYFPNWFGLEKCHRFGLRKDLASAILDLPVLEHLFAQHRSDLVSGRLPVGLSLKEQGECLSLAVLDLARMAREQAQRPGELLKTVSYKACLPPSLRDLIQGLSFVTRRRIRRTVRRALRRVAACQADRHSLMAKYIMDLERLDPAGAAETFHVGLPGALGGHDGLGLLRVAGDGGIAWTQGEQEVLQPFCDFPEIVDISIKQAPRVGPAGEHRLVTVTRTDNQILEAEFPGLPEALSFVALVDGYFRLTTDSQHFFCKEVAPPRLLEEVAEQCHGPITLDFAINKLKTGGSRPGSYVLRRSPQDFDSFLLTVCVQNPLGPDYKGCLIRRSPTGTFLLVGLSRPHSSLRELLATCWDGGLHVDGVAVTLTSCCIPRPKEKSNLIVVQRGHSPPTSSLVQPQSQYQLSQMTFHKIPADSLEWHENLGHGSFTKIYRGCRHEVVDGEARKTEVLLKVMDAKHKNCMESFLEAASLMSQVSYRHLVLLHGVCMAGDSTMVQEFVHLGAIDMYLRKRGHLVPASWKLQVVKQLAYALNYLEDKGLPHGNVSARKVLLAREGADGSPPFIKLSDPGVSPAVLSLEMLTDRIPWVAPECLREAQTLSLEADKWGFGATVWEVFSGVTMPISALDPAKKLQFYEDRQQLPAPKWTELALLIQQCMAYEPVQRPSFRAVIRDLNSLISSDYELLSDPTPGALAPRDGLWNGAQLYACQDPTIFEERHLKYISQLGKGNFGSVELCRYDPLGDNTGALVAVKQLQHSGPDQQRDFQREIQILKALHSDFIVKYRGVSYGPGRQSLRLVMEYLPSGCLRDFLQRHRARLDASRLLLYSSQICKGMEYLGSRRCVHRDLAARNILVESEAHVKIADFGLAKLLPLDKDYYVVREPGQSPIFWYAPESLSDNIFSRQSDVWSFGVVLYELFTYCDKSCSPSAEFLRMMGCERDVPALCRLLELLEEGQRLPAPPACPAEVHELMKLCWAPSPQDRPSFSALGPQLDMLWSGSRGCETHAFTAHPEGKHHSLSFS
# [20] = target: T1, Dual specificity mitogen-activated protein kinase kinase 1; assay: Inhibition of MEK1-mediated ERK1 phosphorylation using IPTTPITTYFFFK-5FAM-COOH as substrate by fluorescent polarization assay
# [21] = target: Cyclin-dependent kinase 2/cyclin A (Homo sapiens) (UniProt P24941+P20248+P78396); assay: Inhibition of CDK2/cyclin A at 10 uM; type: protein-complex assay
# [22] = target: 3-phosphoinositide-dependent protein kinase 1 (Homo sapiens) (UniProt O15530); assay: Inhibition of PDK1 at 10 uM
# [23] = target: Serine/threonine-protein kinase PLK3 (Homo sapiens) (UniProt Q9H4B4); assay: Inhibition of PLK3 at 10 uM
# [24] = Half life in rat liver microsomes; type: ADME, Microsome
# [25] = target: Proto-oncogene tyrosine-protein kinase Src (Homo sapiens) (UniProt P12931); assay: Inhibition of cSRC at 10 uM
# Sequence of Proto-oncogene tyrosine-protein kinase Src (Homo sapiens) (P12931 2-536 limits assumed): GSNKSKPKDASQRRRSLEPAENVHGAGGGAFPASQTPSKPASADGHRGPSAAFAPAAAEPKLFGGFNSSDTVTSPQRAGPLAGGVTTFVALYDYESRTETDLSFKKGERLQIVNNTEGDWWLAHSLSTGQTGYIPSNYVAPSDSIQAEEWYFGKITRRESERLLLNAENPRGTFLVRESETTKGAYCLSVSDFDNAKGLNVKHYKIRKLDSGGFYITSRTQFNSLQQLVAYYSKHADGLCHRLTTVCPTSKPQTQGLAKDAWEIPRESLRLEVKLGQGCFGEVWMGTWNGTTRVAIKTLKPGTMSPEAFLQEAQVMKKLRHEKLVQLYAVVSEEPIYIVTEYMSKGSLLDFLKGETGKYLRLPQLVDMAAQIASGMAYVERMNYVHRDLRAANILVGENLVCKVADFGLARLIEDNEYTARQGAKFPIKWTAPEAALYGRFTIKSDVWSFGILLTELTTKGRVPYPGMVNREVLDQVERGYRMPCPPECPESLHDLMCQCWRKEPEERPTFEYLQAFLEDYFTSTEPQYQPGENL
# [26] = target: Tyrosine-protein kinase SYK (Homo sapiens) (UniProt P43405); assay: Inhibition of Syk at 10 uM
# [27] = target: T1, Dual specificity mitogen-activated protein kinase kinase 1; assay: Inhibition of MEK1-mediated Erk1/2 phosphorylation in human HT-29 cells at 30 mg/kg measured after 4 hrs by in vivo pharmacodynamic model; type: organism-based; design: dose 30 mg/kg; method in brief: as §1
inhibition [1],inhibition [2],inhibition [3],inhibition [4],half-life [5] [min],Vd [6] [L/kg],inhibition [7],inhibition [8],inhibition [9],bioavailability [10] [%],inhibition [11],AUC/dose (Rattus norvegicus) [ng·h/mL/mg/kg],inhibition [12],inhibition [14],clearance [15] [mL/min/kg],inhibition [16],inhibition (INH) [17],inhibition [18],SMILES,EC50 (COLO 205) [nM],EC50 (A-375) [nM],other results
inactive,inactive,inactive,inactive,99,0.971,inactive,inactive,inactive,29,inactive,204,inactive,inactive,21.4,inactive,Not Active,inactive,Cc1c(Nc2ccc(I)cc2F)c(C(=O)NOCCO)c2n(c1=O)CCC2,1,2,inhibition (HL-60): Active; inhibition [13]: Active; inhibition [19]: inactive; IC50 [20]: 38 nM; inhibition [21]: inactive; inhibition [22]: inactive; inhibition [23]: inactive; half-life [24]: 40 min; inhibition [25]: inactive; inhibition [26]: inactive
inactive,inactive,inactive,inactive,36,1.16,inactive,inactive,inactive,12,inactive,88,inactive,inactive,23.7,inactive,Not Active,inactive,Cn1c(Nc2ccc(I)cc2F)c(C(=O)NOC[C@H](O)CO)c2c1C(=O)CCC2,2.5,3,inhibition [19]: inactive; IC50 [20]: 20 nM; inhibition [21]: inactive; inhibition [22]: inactive; inhibition [23]: inactive; half-life [24]: 26 min; inhibition [25]: inactive; inhibition [26]: inactive
inactive,inactive,inactive,inactive,34,0.596,inactive,inactive,inactive,61,inactive,1670,inactive,inactive,5.9,inactive,Not Active,inactive,C#Cc1ccc(Nc2c(C(=O)NOCCO)c3c(n2C)C(=O)CCC3)c(F)c1,10,15,inhibition [27]: Active; inhibition [19]: inactive; IC50 [20]: 32 nM; inhibition [21]: inactive; inhibition [22]: inactive; inhibition [23]: inactive; half-life [24]: 38 min; inhibition [25]: inactive; inhibition [26]: inactive
